According to ChEMBL document CHEMBL1671769, “Tissue penetration and pharmacokinetics of tigecycline in diabetic patients with chronic wound infections described by using in vivo microdialysis” (Antimicrob Agents Chemother, 2010):
In brackets after ≈: the same amount, converted by molar mass.

Assays:
[1] = Drug penetration in thigh interstitial fluid of diabetic patient with chronic wound infection at […], iv BID for […] by microdialysis; type: ADME, organism-based; conditions: human, in vivo
Method in brief: (§1)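 Tissue penetration is interstitial AUC0-24 (wound or thigh, microdialysis, recovery-corrected) divided by free plasma AUC0-24 × 100. Free plasma values come from the protein-binding polynomial applied to total concentrations. Sampling over a 12-h steady-state interval after IV 100 mg load then 50 mg q12h. Sites were compared by t test or Mann-Whitney.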

[2] = Drug penetration in blister fluid of healthy human at […], iv loading dose followed by […], iv BID for 2 to 3 doses by microdialysis; type: ADME, organism-based; conditions: in vivo
[3] = Tmax in thigh interstitial fluid of diabetic patient with chronic wound infection at […], iv loading dose followed by […], iv BID for […] by microdialysis; type: ADME, organism-based; conditions: human
Method in brief: (§2)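 Subcutaneous microdialysis probes (30 mm membrane, 20 kDa cutoff) placed before dosing, one within 10 cm of wound margin and one in uninfected thigh of the same limb. Patients given IV 100 mg load then 50 mg q12h.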

Staphylococcus aureus = assay: Antimicrobial activity against methicillin-resistant Staphylococcus aureus by CLSI method; type: functional
[4] = Terminal half life in wound interstitial fluid of diabetic patient with chronic wound infection at […], iv loading dose followed by […], iv BID for […] by microdialysis; type: ADME, organism-based; conditions: human; method in brief: as §2
[5] = AUC (0 to 24 hrs) in thigh interstitial fluid of diabetic patient with chronic wound infection at […], iv loading dose followed by […], iv BID for […] by microdialysis; type: ADME, organism-based; set-up: time < 24 hr, route intravenous; conditions: human; method in brief: as §2
Plasma [6] = assay: AUC (0 to 24 hrs) in plasma of diabetic patient with chronic wound infection at […], iv loading dose followed by […], iv BID for 2 to 3 doses by microdialysis; type: ADME, organism-based; set-up: time < 24 hr, route intravenous; conditions: human, in vivo
Method in brief: (§3)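 Eight adult diabetic patients; IV 100 mg loading dose over 1 h via peripheral vein, then 50 mg over 1 h every 12 h for 2–3 further doses. Heparinized venous blood from contralateral arm at 0–12 h over a steady-state interval; plasma stored −80°C; HPLC (linear 0.05–5 μg/ml). Noncompartmental analysis: Cmax by inspection, log-linear trapezoidal AUC0-24, t1/2 = 0.693/λz (≥3 terminal points), […].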

[7] = Terminal half life in plasma of diabetic patient with chronic wound infection at […], iv loading dose followed by […], iv BID for 2 to 3 doses by microdialysis; type: ADME, organism-based; conditions: human; method in brief: as §3
[8] = Ratio of AUC (0 to 24 hrs) in patient with complicated skin and skin structure infections to MIC for Staphylococcus aureus; type: functional
[9] = fAUC (0 to 24 hrs) to MIC for Staphylococcus aureus infected in thigh of ICR mouse; type: functional, Thigh muscle
[10] = Cmax in plasma of diabetic patient with chronic wound infection at […], iv loading dose followed by […], iv BID for 2 to 3 doses by microdialysis; type: ADME, organism-based; set-up: route intravenous; conditions: human; method in brief: as §3
[11] = Drug recovery in wound interstitial fluid of diabetic patient with chronic wound infection at […], iv loading dose followed by […], iv BID for 2 to 3 doses by microdialysis; type: ADME, organism-based; conditions: human, in vivo
Method in brief: (§4)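 In vivo recovery by retrodialysis for each catheter after the final sampling. Perfusate was lactated Ringer's containing 500 μg/ml drug, perfused for 1 h at 2 μl/min. Recovery = 100 − (100 × Cdialysate/Cperfusate), measured by HPLC.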

[12] = Tmax in plasma of diabetic patient with chronic wound infection at […], iv loading dose followed by […], iv BID for 2 to 3 doses by microdialysis; type: ADME, organism-based; conditions: human; method in brief: as §3
[13] = AUC (0 to 24 hrs) in wound interstitial fluid of diabetic patient with chronic wound infection at […], iv loading dose followed by […], iv BID for […] by microdialysis; type: ADME, organism-based; set-up: time < 24 hr, route intravenous; conditions: human; method in brief: as §2
[14] = Cmax in thigh interstitial fluid of diabetic patient with chronic wound infection at […], iv loading dose followed by […], iv BID for […] by microdialysis; type: ADME, organism-based; set-up: route intravenous; conditions: human; method in brief: as §2
[15] = fTmax in plasma of diabetic patient with chronic wound infection at […], iv loading dose followed by […], iv BID for 2 to 3 doses by microdialysis; type: ADME, organism-based; conditions: human
Method in brief: (§5)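 Steady-state plasma after IV 100 mg loading then 50 mg every 12 h (1-h infusions) in diabetic patients. Total HPLC plasma levels converted to free using a polynomial fitted to ultrafiltration-derived percent unbound versus plasma concentration (y = y0 + a/x + b/x² + c/x³). Free-drug profiles analysed noncompartmentally; Cmax by visual inspection.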

[16] = Drug penetration in wound interstitial fluid of diabetic patient with chronic wound infection at […], iv loading dose followed by […], iv BID for […] by microdialysis; type: ADME, organism-based; conditions: human, in vivo; method in brief: as §1
Plasma [17] = assay: fCmax in plasma of diabetic patient with chronic wound infection at […], iv loading dose followed by […], iv BID for 2 to 3 doses by microdialysis; type: ADME, organism-based; conditions: human, in vivo; method in brief: as §5
[18] = Tmax in wound interstitial fluid of diabetic patient with chronic wound infection at […], iv loading dose followed by […], iv BID for […] by microdialysis; type: ADME, organism-based; conditions: human; method in brief: as §2
[19] = Terminal half life in thigh interstitial fluid of diabetic patient with chronic wound infection at […], iv loading dose followed by […], iv BID for […] by microdialysis; type: ADME, organism-based; conditions: human; method in brief: as §2
[20] = Drug recovery in thigh interstitial fluid of diabetic patient with chronic wound infection at […], iv loading dose followed by […], iv BID for 2 to 3 doses by microdialysis; type: ADME, organism-based; conditions: human, in vivo; method in brief: as §4
[21] = Ratio of AUC (0 to 24 hrs) in plasma diabetic patient with chronic wound infection to MIC for methicillin-resistant Staphylococcus aureus; type: functional
Method in brief: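 Eight adult diabetic patients; tigecycline 100 mg IV over 1 h, then 50 mg over 1 h every 12 h for 2–3 more doses. Venous plasma was sampled over the 12-h steady-state interval and total drug measured by HPLC.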

[22] = Ratio of fAUC (0 to 24 hrs) in plasma of diabetic patient with chronic wound infection to MIC for methicillin-resistant Staphylococcus aureus; type: functional
Method in brief: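 Same patients and IV regimen (100 mg load, then 50 mg q12h). Total plasma levels measured by HPLC over the 12-h steady-state interval were converted to free drug using a polynomial fit of ultrafiltration protein binding, measured in triplicate at 1, 6 and 12 h.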

[23] = Cmax in wound interstitial fluid of diabetic patient with chronic wound infection at […], iv loading dose followed by […], iv BID for […] by microdialysis; type: ADME, organism-based; set-up: route intravenous; conditions: human; method in brief: as §2
Plasma [24] = assay: Clearance at steady state in plasma of diabetic patient with chronic wound infection at […], iv loading dose followed by […], iv BID for 2 to 3 doses by microdialysis; type: ADME, organism-based; conditions: human, in vivo; method in brief: as §3
[25] = Volume of distribution at steady state in plasma of diabetic patient with chronic wound infection at […], iv loading dose followed by […], iv BID for 2 to 3 doses by microdialysis; type: ADME, organism-based; conditions: human, read-out: Vdss; method in brief: as §3
[26] = Ratio of AUC (0 to 24 hrs) in thigh interstitial fluid of diabetic patient with chronic wound infection to MIC for methicillin-resistant Staphylococcus aureus; type: functional, Thigh muscle

**Q.** For `CN(C)c1cc(NC(=O)CNC(C)(C)C)c(O)c2c1C[C@H]1C[C@H]3[C@H](N(C)C)C(O)=C(C(N)=O)C(=O)[C@@]3(O)C(O)=C1C2=O` [TIGECYCLINE], which Drug uptake [1] is on record?
**A.** The Drug uptake was 98.94%.

**Q.** And the Drug uptake [2]?
**A.** Its Drug uptake is 74%.

**Q.** What about the Tmax [3] of the same compound?
**A.** Its Tmax is 3.38 h.

**Q.** What about the MIC90 (Staphylococcus aureus) of the same compound?
**A.** Its MIC90 is 0.12 µg/mL (≈ 0.205 µM).

**Q.** And the half-life [4]?
**A.** Its half-life is 24.9 h.

**Q.** And the AUC at 24 h [5]?
**A.** The AUC at 24 h was 2520 ng·h/mL.

**Q.** And the AUC (Plasma [6])?
**A.** The AUC was 3990 ng·h/mL.

**Q.** What about the half-life [7] of the same compound?
**A.** Its half-life is 9.73 h.

**Q.** What about the RatioAUC/MIC [8] of the same compound?
**A.** The RatioAUC/MIC was 17.9.

**Q.** What about the fAUC/MIC [9] of the same compound?
**A.** The fAUC/MIC was 5.7.

**Q.** And the Cmax [10]?
**A.** Its Cmax is 420 ng/mL.

**Q.** And the Activity [11]?
**A.** The Activity was 57.03%.

**Q.** And the Tmax [12]?
**A.** The Tmax was 1.13 h.

**Q.** And the AUC at 24 h [13]?
**A.** The AUC at 24 h was 2600 ng·h/mL.

**Q.** What about the Cmax [14] of the same compound?
**A.** Its Cmax is 180 ng/mL.

**Q.** And the Tmax [15]?
**A.** The Tmax was 1.13 h.

**Q.** And the Drug uptake [16]?
**A.** The Drug uptake was 100%.

**Q.** What about the Cmax_unbound (Plasma [17]) of the same compound?
**A.** The Cmax_unbound was 160 ng/mL.

**Q.** And the Tmax [18]?
**A.** Its Tmax is 4.38 h.

**Q.** What about the half-life [19] of the same compound?
**A.** The half-life was 16 h.

**Q.** What about the Activity [20] of the same compound?
**A.** Its Activity is 53.48%.

**Q.** And the RatioAUC/MIC [21]?
**A.** The RatioAUC/MIC was 33.25.

**Q.** And the RatioAUC/MIC [22]?
**A.** Its RatioAUC/MIC is 22.1.

**Q.** What about the Cmax [23] of the same compound?
**A.** Its Cmax is 160 ng/mL.

**Q.** What about the CLss (Plasma [24]) of the same compound?
**A.** The CLss was 4.67 mL/min/kg.

**Q.** And the Vd [25]?
**A.** The Vd was 3.95 L/kg.

**Q.** And the RatioAUC/MIC [26]?
**A.** The RatioAUC/MIC was 21.
